Hck Nef HTS: blocks Nef-activated human Hck kinase; P08631; Recombinant Hck-YEEI plus Nef, Z-Lyte FRET kinase assay; inhibition, % at 20 µM; hit rate 0.68% among 220,000; AID 463187;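 active = Hck-Nef kinase inhibition above about 50%, limit read from the data; inactive = inhibition below that limit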;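 note: 0% = DMSO with Hck plus Nef and 100% = Hck alone without Nef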
Runt-CBFb FRET: Runt domain-CBFb interaction inhibition; hit rate 0.46% among 220,000; inhibition, % at 20 µM; Cerulean-Runt/Venus-CBFb FRET ratio 530/480, 1 h;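 active = inhibition over about 50% at 20 µM in the single-dose screen, limit read from the data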;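 note: 0% = DMSO wells and 100% = excess unlabeled CBFb competitor control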
Target sequence (Q01196 whole entry, looked up, the tested form may be a part): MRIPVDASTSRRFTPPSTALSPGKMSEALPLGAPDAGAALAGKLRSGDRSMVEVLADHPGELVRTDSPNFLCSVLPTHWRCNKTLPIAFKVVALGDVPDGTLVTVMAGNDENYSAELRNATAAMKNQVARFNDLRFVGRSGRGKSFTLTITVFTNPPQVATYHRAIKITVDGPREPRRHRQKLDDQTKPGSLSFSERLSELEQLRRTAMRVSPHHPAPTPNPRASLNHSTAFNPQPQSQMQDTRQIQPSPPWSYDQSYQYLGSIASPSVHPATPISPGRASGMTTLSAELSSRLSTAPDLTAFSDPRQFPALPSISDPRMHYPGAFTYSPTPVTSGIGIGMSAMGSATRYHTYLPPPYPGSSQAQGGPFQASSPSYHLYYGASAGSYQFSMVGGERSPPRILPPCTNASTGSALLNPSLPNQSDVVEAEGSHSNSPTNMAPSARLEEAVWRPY
Target sequence (Q13951 whole entry, looked up, the tested form may be a part): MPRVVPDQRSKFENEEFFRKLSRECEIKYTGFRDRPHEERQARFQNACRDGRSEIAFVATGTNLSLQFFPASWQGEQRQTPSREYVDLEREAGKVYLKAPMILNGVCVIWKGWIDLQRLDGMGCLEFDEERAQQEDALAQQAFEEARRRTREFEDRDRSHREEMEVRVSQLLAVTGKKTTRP
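Assay system: Cerulean-tagged RUNX1 Runt domain (FRET donor) fusion protein / Amount: 100 nM each of Venus-CBFb and Cerulean-Runt domain / Medium: Tris buffer pH 7.5 with salts and BSA / Also added: Venus-CBFb 100 nM / Schedule: 1 h complex formation plus 1 h compound treatment, room temperature / Signal: FRET fluorescence / Read-out: loss of energy transfer signal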
RanGTP-Impb inh: inhibitors of RanGTP-importin-beta interaction, primary screen, biochemical, FRET, CFP-Ran, YFP-importin-beta, homogeneous; inhibition, % (concentration not given with the values); AID 2216; cell-free CFP-Ran/YFP-importin-beta FRET ratio; hit rate 1.1% among 300,000;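 active = more than half of the replicate wells show a fall in the fluorescence ratio signal beyond about 16%, limit read from the data, passing the limit was not always enough; inconclusive = exactly half of the replicate wells pass the set limit; inactive = fewer than half of replicates pass the limit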;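 note: 0% = DMSO wells and 100% = Ran loaded with GDP instead of GTP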
PfM18AAP inh: blocks P. falciparum M18 aspartyl aminopeptidase; recombinant PfM18AAP, H-Glu-NHMec fluorogenic cleavage; inhibition, % at 7.35 µM; hit rate 1.2% among 290,000; AID 1822;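 active = inhibition above the campaign mean inhibition over all tested compounds plus 3 SD, cut at about 28% in these data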;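 note: 0% = plate median of test compound wells and 100% = 2 mM ZnCl2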
Runt-SMMHC FRET: Runt domain-CBFb-SMMHC interaction inhibition. Q01196+Q13951. Cerulean-Runt/Venus-CBFb-SMMHC FRET ratio 530/480, 1 h. inhibition, % at 20 µM. hit rate 0.74% among 220,000;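 active = mean inhibition across duplicate retests at 20 µM reaching about 50%, limit read from the data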;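 note: 0% = DMSO wells and 100% = wells with excess untagged CBFb-SMMHC; inhibitors lower the FRET ratio by blocking Runt binding to CBFb-SMMHC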
RBBP9 inh: blocks human serine hydrolase RBBP9; O75884; recombinant RBBP9, FP-Rh probe fluorescence polarization; inhibition, % at 7.94 µM; hit rate 0.2% among 220,000;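 active = inhibition above the campaign mean of all tested compounds plus 3 SD, cut at about 14% in these data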;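 note: plate controls were DMSO wells with RBBP9 for no effect and wells lacking RBBP9 protein for full effect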
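system = RBBP9 protein | input = RBBP9 at 2.5 µM in dispensed solution, before mixing | measured by = fluorescence polarization (mP), excitation 525 nm, emission 598 nm | incubation = enzyme-compound preincubation 30 min, then probe labeling 45 min, 25 °C | buffer or medium = Tris-NaCl-Pluronic buffer, pH 8.0 | compound = single dose 7.94 µM | also added = FP-Rh probe, 375 nM dispensing solution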
Runt-CBFb TRFRET: disrupts human RUNX1 Runt domain binding to CBFb; TR-FRET RUNX1 Runt domain-CBFb binding; shares compounds with Runt-CBFb FRET; hit rate 20% among 480; inhibition, % at 20 µM; in the data active = inhibition above about 40%
* hit, by the source's call. This is a sample that favours compounds with a hit; in the whole collection about 2.9% have one here.

`CC(=O)Nc1ccc(S(=O)(=O)N2CCN(c3cc(C(F)(F)F)ccn3)CC2)cc1` gave Hck Nef HTS 10, Runt-CBFb FRET 56*, RanGTP-Impb inh 2, PfM18AAP inh -9, Runt-SMMHC FRET -3, RBBP9 inh -1 and Runt-CBFb TRFRET 76*.
`CC[C@H]1c2[nH]c3ccccc3c2C[C@@H]2C(=O)N(c3ccc(F)cc3)C(=O)N21` gave RanGTP-Impb inh 1.
`O=C(NCCc1ccccc1)c1c(O)c2ccccc2[nH]c1=O` gave RanGTP-Impb inh inconclusive and PfM18AAP inh -9.
CC(C)Cc1csc(NC(=O)c2ccccc2Cl)c1C(=O)O was read as Hck Nef HTS 1, Runt-CBFb FRET 105*, RanGTP-Impb inh -4, PfM18AAP inh -1, Runt-SMMHC FRET -9, RBBP9 inh -5 and Runt-CBFb TRFRET 3.
For COc1ccc(C(CCN2CCN(c3ccccc3)CC2)c2c(OC)cc(OC)c3c(-c4ccccc4)cc(=O)oc23)cc1 (stereo unspecified) the results were Hck Nef HTS 10, Runt-CBFb FRET 55*, RanGTP-Impb inh 4, Runt-SMMHC FRET -3 and Runt-CBFb TRFRET -2.
O=c1c2ccccc2sn1-c1nccs1 was read as Hck Nef HTS -27, Runt-CBFb FRET 50*, RanGTP-Impb inh 8, PfM18AAP inh -1, Runt-SMMHC FRET 80*, RBBP9 inh 4 and Runt-CBFb TRFRET -8.
CCOc1ccc(C(=O)NCC2CCN(CC3CCCCC3)CC2)cc1 was read as RanGTP-Impb inh -2 and PfM18AAP inh -9.
Screening CCOc1cccc(N2CCN(CCNC(=O)Nc3ccc(C)cc3)CC2)c1C returned RanGTP-Impb inh -1 and PfM18AAP inh -1.
Screening CCc1ccc(N(C(=O)c2snc(C(N)=O)c2N)C(C(=O)NCC2CCCO2)c2ccco2)cc1 (stereo unspecified) returned RanGTP-Impb inh -1 and PfM18AAP inh 2.
Screening CN1c2ccsc2C(O)=C(C(=S)Nc2ccc(F)c(Cl)c2)S1(=O)=O returned Hck Nef HTS 4, Runt-CBFb FRET 85*, RanGTP-Impb inh 124*, PfM18AAP inh -5, RBBP9 inh 2 and Runt-CBFb TRFRET -14.
COc1cc(C2C3=C(CC(C)(C)CC3=O)Nc3c2c(=O)[nH]c(=O)n3Cc2ccccc2)ccc1O (stereo unspecified) was read as Hck Nef HTS 4, Runt-CBFb FRET 76*, RanGTP-Impb inh inconclusive, PfM18AAP inh 1, Runt-SMMHC FRET 115*, RBBP9 inh -15 and Runt-CBFb TRFRET 6.
For CCCCn1c(=O)nc2n(-c3ccc(OC)cc3)c3ccccc3cc-2c1=O the results were Hck Nef HTS -10, Runt-CBFb FRET 17, RanGTP-Impb inh 9, PfM18AAP inh -8, Runt-SMMHC FRET 27 and RBBP9 inh 6.
Screening Oc1csc(Cc2nc(-c3ccc(-c4ccccc4)cc3)cs2)n1 returned Hck Nef HTS 0, Runt-CBFb FRET -14, RanGTP-Impb inh -6, PfM18AAP inh 0, Runt-SMMHC FRET -50 and RBBP9 inh -8.
COC(=O)c1cc(=O)nc2sc(-c3ccc(F)cc3)nn12 was read as Hck Nef HTS -1, Runt-CBFb FRET 52*, RanGTP-Impb inh 0, PfM18AAP inh -20, Runt-SMMHC FRET 5, RBBP9 inh -4 and Runt-CBFb TRFRET 22.
`CCc1c(C)c(C#N)c2nc3ccccc3n2c1Nc1c(C)n(C)n(-c2ccccc2)c1=O` gave Hck Nef HTS 8, Runt-CBFb FRET 56*, RanGTP-Impb inh 40*, PfM18AAP inh -7, Runt-SMMHC FRET 92*, RBBP9 inh -7 and Runt-CBFb TRFRET 24.
Screening Cc1ccc2c(c1)sc(C)[n+]2CCCS(=O)(=O)[O-] returned Hck Nef HTS 31, Runt-CBFb FRET 58*, RanGTP-Impb inh 1, PfM18AAP inh -22, Runt-SMMHC FRET 50, RBBP9 inh -6 and Runt-CBFb TRFRET 29.
Screening O=[N+]([O-])c1ccc(Nc2ccc(Cl)cc2)nc1 returned Hck Nef HTS 8, Runt-CBFb FRET -8, RanGTP-Impb inh inconclusive, PfM18AAP inh -5, Runt-SMMHC FRET -12 and RBBP9 inh -1.
Cc1ccc(-c2nc3ccccc3nc2-c2ccccc2)cc1 was read as RanGTP-Impb inh 2 and PfM18AAP inh -13.
`N#C/C(=C\c1c(N2CCCCCC2)nc2ccccn2c1=O)C(=O)NCc1ccco1` gave Hck Nef HTS -3, Runt-CBFb FRET 75*, RanGTP-Impb inh 6, PfM18AAP inh 2, Runt-SMMHC FRET -3, RBBP9 inh -1 and Runt-CBFb TRFRET 22.
`CCOC(=O)c1ccc(N2C(=O)c3n[nH]c(-c4ccco4)c3C2c2ccc([N+](=O)[O-])cc2)cc1` (stereo unspecified) gave Hck Nef HTS -2, Runt-CBFb FRET 68*, RanGTP-Impb inh 7, PfM18AAP inh 4, Runt-SMMHC FRET 8, RBBP9 inh -25 and Runt-CBFb TRFRET 30.
`CCC1CCCCN1C(=O)CSc1nc(N)c(NC(=O)c2ccco2)c(=O)[nH]1` (stereo unspecified) gave Hck Nef HTS -4, Runt-CBFb FRET 63*, RanGTP-Impb inh 2, PfM18AAP inh 9, Runt-SMMHC FRET -12, RBBP9 inh 2 and Runt-CBFb TRFRET -9.
Screening CN1/C(=C\C(=O)c2cccnc2)Sc2ccccc21 returned Hck Nef HTS 44, Runt-CBFb FRET 66*, RanGTP-Impb inh 10, PfM18AAP inh 20, Runt-SMMHC FRET 51*, RBBP9 inh -2 and Runt-CBFb TRFRET 14.
For CC(c1ccccc1C(O)c1ccccc1)N(C)C (stereo unspecified) the results were Hck Nef HTS 1, Runt-CBFb FRET 57*, RanGTP-Impb inh 3, PfM18AAP inh -3, Runt-SMMHC FRET 0, RBBP9 inh -6 and Runt-CBFb TRFRET -14.
Screening C=CCn1c(C2CCCCC2)n[nH]c1=S returned Hck Nef HTS 22, Runt-CBFb FRET 5, RanGTP-Impb inh 2, PfM18AAP inh 22, Runt-SMMHC FRET 3 and RBBP9 inh -2.
Screening COc1ccc([N+](=O)[O-])cc1NC(=O)CSc1nc(C)cc(C)n1 returned Hck Nef HTS 2, Runt-CBFb FRET 57*, RanGTP-Impb inh -2, PfM18AAP inh 30*, Runt-SMMHC FRET 46, RBBP9 inh -6 and Runt-CBFb TRFRET 16.

Screens (PubChem BioAssay)
